Compound activity from PubChem BioAssay.
Most compounds without a hit are left out; they make up all but 1.5% or so of the library.
PPC-1+TRAIL kill = compounds killing PPC-1 cancer cells with TRAIL present (potentiator screen, no TRAIL-free arm); PPC-1 cells + TRAIL, ATPLite viability luminescence; cell killing (% activity), % at 4 µM or 5 µM; 220,000 tested, 0.41% active; AID 1443;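 active = cell killing above 50% in the first pass at 4 µM, then a duplicate retest at 5 µM averaging 50% or more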
FLuc act counter = firefly luciferase counter-screen for stimulation assays. activation factor at 10 µM. 200,000 tested, under 10 active. P08659. ATPlite luciferase biochemical, luminescence, 10 min; 0 = ATP-free wells, 1 = DMSO control;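 active = luciferase activation factor, scaled between plate controls, of at least 2 with compound at 10 µM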
Target sequence (P08659 whole entry, looked up): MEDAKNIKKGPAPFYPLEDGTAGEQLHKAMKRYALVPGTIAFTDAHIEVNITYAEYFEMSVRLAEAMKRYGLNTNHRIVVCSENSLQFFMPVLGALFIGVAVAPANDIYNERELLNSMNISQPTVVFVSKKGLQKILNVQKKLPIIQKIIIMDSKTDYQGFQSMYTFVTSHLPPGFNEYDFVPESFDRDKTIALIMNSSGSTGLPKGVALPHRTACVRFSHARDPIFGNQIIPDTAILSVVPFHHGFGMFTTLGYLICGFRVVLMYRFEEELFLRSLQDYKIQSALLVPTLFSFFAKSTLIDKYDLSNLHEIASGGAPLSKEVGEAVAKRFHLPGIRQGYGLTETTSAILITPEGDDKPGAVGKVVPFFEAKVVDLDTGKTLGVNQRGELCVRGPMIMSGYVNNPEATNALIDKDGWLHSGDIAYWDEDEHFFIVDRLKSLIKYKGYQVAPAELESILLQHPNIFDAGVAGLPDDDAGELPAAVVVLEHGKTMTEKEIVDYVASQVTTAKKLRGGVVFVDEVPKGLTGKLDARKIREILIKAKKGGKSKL
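Assay system: Luciferase/luciferin reagent mix; Medium: PBS as buffer for the ATP substrate; Dosing: test compounds dosed from 2 mM stocks in 100% DMSO; Times: 10 min, room temperature; Signal: luminescence from luciferase reaction; Read-out: luciferase activation; Controls: No-ATP low control, compound-free enzyme-plus-ATP high control.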
TRAIL sens C8 = sensitizes caspase-8 expressing cells to TRAIL; NB7+C8 cells + TRAIL, ATPlite viability luminescence; inhibition (viability loss, TRAIL sensitization), % at 10 µM; AID 624354; 360,000 tested, 1% active;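 active = compounds causing at least 50% loss of cell viability in the single-dose screen, relative to plate controls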
FLuc inh counter = Photinus pyralis luciferase inhibition counter-screen; inhibition, % at 10 µM; 200,000 tested, 1.5% active; P08659; ATPLite firefly luciferase biochemical luminescence, 10 min;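 active = inhibition above about 50% when tested at 10 µM, limit read from the data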
Large screens that a line does not name were inactive.

O=C(Nc1nc2ccccc2[nH]1)c1ccc(OC(F)F)cc1	TRAIL sens C8 83.2 (no result: PPC-1+TRAIL kill, FLuc act counter, FLuc inh counter)
O=C(NCCc1nc(-c2ccccc2Cl)no1)C1CCCCC1	none (no result: PPC-1+TRAIL kill, FLuc act counter, FLuc inh counter)
CCN(CC)CP(=O)(c1ccccc1)c1ccccc1	none
c1ccc2oc(-c3ccc4nc[nH]c4c3)nc2c1	FLuc inh counter 67.9
Cc1ccc(Nc2nc3ccccc3s2)c(C)c1	TRAIL sens C8 55, FLuc inh counter 66
COc1cccc(CNc2ncc(Br)cc2Br)c1O	none
CCCCCCCC(=O)Nc1ccc(C(=O)N/N=C/c2cccc([N+](=O)[O-])c2)cc1	TRAIL sens C8 57
COCC(C)n1c(C)cc(C(=O)COC(=O)c2n[nH]c3ccccc23)c1C (centres undefined)	TRAIL sens C8 58, FLuc inh counter 76
Cc1ccc(NC2=C/C(=N/S(=O)(=O)c3cccs3)c3ccccc3C2=O)cc1C	none
CNc1nc(-c2c(C)[nH]c3ccc(OC)cc23)cs1	none (no result: PPC-1+TRAIL kill, FLuc act counter, FLuc inh counter)
Cc1ccc(CNS(=O)(=O)c2c(N)n(C)c(=O)n(C)c2=O)cc1	none (no result: PPC-1+TRAIL kill, FLuc act counter, FLuc inh counter)
COc1cccc(C(=O)O/N=C2\CCS(=O)(=O)c3sccc32)c1	FLuc inh counter 60
CS(=O)c1ccccc1COC(=O)Nc1ccc(Cl)cc1 (centres undefined)	none
Cc1ccc(C(=O)COC(=O)c2ccc3c(c2)C(=O)N(c2cccc4ncccc24)C3=O)cc1	TRAIL sens C8 51
O=[N+]([O-])c1ccc(N=Nc2c(O)[nH]c3ccc(F)cc23)cc1	TRAIL sens C8 54 (no result: PPC-1+TRAIL kill, FLuc act counter, FLuc inh counter)
CCN1CCN(C2=C(NS(=O)(=O)c3ccc(NC(C)=O)cc3)C(=O)c3ccccc3C2=O)CC1	none (no result: PPC-1+TRAIL kill, FLuc act counter, FLuc inh counter)
CSc1ccccc1-c1nnc(-c2ccc(Cl)c(Cl)c2)o1	none
Fc1ccc(OCc2nc3ccccc3s2)cc1	FLuc inh counter 64
Cc1ccccc1/C(N)=N/OC(=O)/C=C/c1ccccc1	TRAIL sens C8 94, FLuc inh counter 56
CC(C)c1onc(C(=O)N2CCN(c3ccccc3)CC2)c1[N+](=O)[O-]	none (no result: FLuc act counter, FLuc inh counter)
Cc1ccc(C2=NN(C(=O)CCl)C(c3ccco3)C2)o1 (centres undefined)	TRAIL sens C8 92 (no result: PPC-1+TRAIL kill, FLuc act counter, FLuc inh counter)
Cc1ccc(Cn2nnc3c(=O)[nH]c(C4CCN(C(=O)c5cccs5)CC4)nc32)cc1	none
CC(C)(C)c1ccc(-c2nc(N)nc(N)n2)cc1	none (no result: FLuc act counter, FLuc inh counter)
CC1CN(C(=O)CSc2nnc(C3CCCCC3)n2N)CC(C)O1 (centres undefined)	none (no result: PPC-1+TRAIL kill, FLuc act counter, FLuc inh counter)
CCn1c(-c2cc(-c3ccc(C)c(C)c3)nc3ccccc23)n[nH]c1=S	FLuc inh counter 53 (no result: TRAIL sens C8)
COC(=O)c1ccc(/C=C(\C#N)c2ccccn2)cc1	TRAIL sens C8 52.2, FLuc inh counter 73.1
Cc1cc(NC(=O)c2ccc(S(=O)(=O)N3CCCC3)cc2)nc2c1c(=O)oc1ccccc12	TRAIL sens C8 55.4
COc1cc(NC(=O)Cn2ncc(Cl)c(Cl)c2=O)c(C)cc1[N+](=O)[O-]	TRAIL sens C8 93
CCOc1ccc(C(=O)Nc2ccc3c(c2)OCCO3)cc1[N+](=O)[O-]	none (no result: PPC-1+TRAIL kill)
COCCNC(=O)c1cc(-c2ccc3c(c2)OCO3)on1	FLuc inh counter 56
N=c1n(CCN2CCOCC2)c2ccccc2n1CC(=O)c1ccc(Cl)c(Cl)c1	none
Cc1ccc(C(=O)N/C(=C\c2ccc(-c3ccccc3[N+](=O)[O-])o2)C(=O)NCCN(C)C)cc1	TRAIL sens C8 53.5 (no result: PPC-1+TRAIL kill, FLuc act counter, FLuc inh counter)
Cc1ccc(O)c(NC(=S)NC(=O)Cc2ccc(Cl)cc2)c1	none (no result: PPC-1+TRAIL kill, FLuc act counter, FLuc inh counter)
Cc1cc2nc(-c3cccnc3SCC(=O)NC(C)C)[nH]c2cc1C	FLuc inh counter 70
C(=N\NC1=Nc2cccc3cccc1c23)/c1ccccc1	TRAIL sens C8 49.9, FLuc inh counter 67.1
O=c1oc2c(O)cccc2cc1-c1nc2ccccc2[nH]1	TRAIL sens C8 69 (no result: PPC-1+TRAIL kill, FLuc act counter, FLuc inh counter)
COc1cc2c3nnc(-c4ccc(F)cc4)c-3cn(Cc3ccc(F)cc3)c2cc1OC	none
O=C(NC(=S)Nc1nc2c(s1)CCCC2)c1ccccc1	TRAIL sens C8 71, FLuc inh counter 63
Cc1nc(NC(=O)c2ccccc2)sc1C	none (no result: PPC-1+TRAIL kill, FLuc act counter, FLuc inh counter)
O=C(C[C@H]1C/C=C\C[C@H](NC(=O)OCC2c3ccccc3-c3ccccc32)C(=O)O[C@H](c2ccccc2)CNC1=O)N[C@H](CO)Cc1ccccc1	TRAIL sens C8 85 (no result: PPC-1+TRAIL kill, FLuc act counter, FLuc inh counter)
COC1=CC(=O)c2c(ccc3ncnc(N)c23)C1=O	TRAIL sens C8 92.3 (no result: PPC-1+TRAIL kill, FLuc act counter, FLuc inh counter)
O=C(Nc1ccccc1C(=O)N1CCCCC1)c1cccc(S(=O)(=O)N2CCOCC2)c1	none
CCN1CCN(Cc2ccc(NC(=O)Nc3ccccc3)cc2)CC1	FLuc inh counter 64
CCN1CCN(C2=C(NS(=O)(=O)c3ccc(C)cc3)C(=O)c3ccccc3C2=O)CC1	TRAIL sens C8 52 (no result: PPC-1+TRAIL kill, FLuc act counter, FLuc inh counter)
Cc1nc(CSc2nnc(C)s2)cs1	PPC-1+TRAIL kill 87
